# According to ChEMBL document CHEMBL1649231, “In vitro activities of panduratin A against clinical Staphylococcus strains” (2009):
# How the values were obtained:
# Type in all cases: functional
# Staphylococcus hominis [1] = assay: Bactericidal activity against methicillin-resistant coagulase-negative Staphylococcus hominis after 24 hrs by plate counting method
# [2] = test system: Staphylococcus haemolyticus; assay: Antimicrobial activity against methicillin-resistant coagulase-negative Staphylococcus haemolyticus after 24 hrs by broth microdilution method
# Procedure, shortened: (§1)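 Clinical isolates came from blood, body fluids, genital secretions, pus or sputum, identified conventionally or by Vitek. MICs were run by CLSI M7-A6 broth microdilution in Mueller-Hinton broth with 5 × 10^5 CFU/ml inoculum. Agents were twofold serially diluted, starting from 10% DMSO. Drug-free and uninoculated controls were included. Plates were incubated aerobically at 37°C for 24 h; MIC is the lowest concentration giving no visible growth.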
# Staphylococcus aureus [3] = assay: Bactericidal activity against methicillin-resistant Staphylococcus aureus after 24 hrs by plate counting method; conditions: Staphylococcus aureus, 24 h
# Porphyromonas gingivalis [4] = assay: Bactericidal activity against Porphyromonas gingivalis
# Mammaliicoccus sciuri [5] = assay: Antimicrobial activity against methicillin-resistant coagulase-negative Staphylococcus sciuri after 24 hrs by broth microdilution method; procedure, shortened: as §1
# Staphylococcus aureus [6] = assay: Bactericidal activity against methicillin-susceptible Staphylococcus aureus after 24 hrs by plate counting method
# Procedure, shortened: (§2)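 Clinical staphylococcal isolates from patient body fluids, blood, genital secretions, pus or sputum; species by conventional methods or Vitek. Twofold dilutions in Mueller-Hinton broth, inoculum 5 × 10^5 CFU/ml, 37°C aerobic 24 h (CLSI M7-A6 microdilution). About 100 μl from each well without visible growth spread on MHA; 37°C 24 h. MBC = lowest concentration giving no growth on agar.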
# Staphylococcus simulans [7] = assay: Bactericidal activity against methicillin-susceptible coagulase-negative Staphylococcus simulans after 24 hrs by plate counting method; procedure, shortened: as §2
# [8] = test system: Staphylococcus epidermidis; assay: Bactericidal activity against methicillin-susceptible coagulase-negative Staphylococcus epidermidis after 24 hrs by plate counting method; procedure, shortened: as §2
# [9] = test system: Staphylococcus epidermidis; assay: Antimicrobial activity against methicillin-susceptible coagulase-negative Staphylococcus epidermidis after 24 hrs by broth microdilution method; procedure, shortened: as §1
# Hoylesella loescheii [10] = assay: Antimicrobial activity against Prevotella loescheii
# Staphylococcus aureus [11] = assay: Antimicrobial activity against methicillin-resistant Staphylococcus aureus after 24 hrs by broth microdilution method; procedure, shortened: as §1
# [12] = test system: Staphylococcus haemolyticus; assay: Antimicrobial activity against methicillin-susceptible coagulase-negative Staphylococcus haemolyticus after 24 hrs by broth microdilution method; procedure, shortened: as §1
# Streptococcus mutans [13] = assay: Antimicrobial activity against Streptococcus mutans
# Streptococcus mutans [14] = assay: Bactericidal activity against Streptococcus mutans
# [15] = test system: Staphylococcus epidermidis; assay: Antimicrobial activity against methicillin-resistant coagulase-negative Staphylococcus epidermidis after 24 hrs by broth microdilution method; procedure, shortened: as §1
# Cutibacterium acnes [16] = assay: Antimicrobial activity against Propionibacterium acnes
# Staphylococcus simulans [17] = assay: Bactericidal activity against methicillin-resistant coagulase-negative Staphylococcus simulans after 24 hrs by plate counting method; procedure, shortened: as §2
# Porphyromonas gingivalis [18] = assay: Antimicrobial activity against Porphyromonas gingivalis
# Staphylococcus aureus [19] = assay: Antimicrobial activity against methicillin-susceptible Staphylococcus aureus after 24 hrs by broth microdilution method; procedure, shortened: as §1
# [20] = test system: Staphylococcus epidermidis; assay: Bactericidal activity against methicillin-resistant coagulase-negative Staphylococcus epidermidis after 24 hrs by plate counting method
# Mammaliicoccus sciuri [21] = assay: Antimicrobial activity against methicillin-susceptible coagulase-negative Staphylococcus sciuri after 24 hrs by broth microdilution method; procedure, shortened: as §1
# Staphylococcus simulans [22] = assay: Antimicrobial activity against methicillin-resistant coagulase-negative Staphylococcus simulans after 24 hrs by broth microdilution method; procedure, shortened: as §1
# [23] = test system: Staphylococcus haemolyticus; assay: Bactericidal activity against methicillin-resistant coagulase-negative Staphylococcus haemolyticus after 24 hrs by plate counting method
# Staphylococcus simulans [24] = assay: Antimicrobial activity against methicillin-susceptible coagulase-negative Staphylococcus simulans after 24 hrs by broth microdilution method; procedure, shortened: as §1
# Cutibacterium acnes [25] = assay: Bactericidal activity against Propionibacterium acnes
# Staphylococcus hominis [26] = assay: Bactericidal activity against methicillin-susceptible coagulase-negative Staphylococcus hominis after 24 hrs by plate counting method; procedure, shortened: as §2
# Hoylesella loescheii [27] = assay: Bactericidal activity against Prevotella loescheii
# Mammaliicoccus sciuri [28] = assay: Bactericidal activity against methicillin-resistant coagulase-negative Staphylococcus sciuri after 24 hrs by plate counting method; procedure, shortened: as §2
# Prevotella intermedia [29] = assay: Bactericidal activity against Prevotella intermedia
# Staphylococcus hominis [30] = assay: Antimicrobial activity against methicillin-resistant coagulase-negative Staphylococcus hominis after 24 hrs by broth microdilution method; procedure, shortened: as §1
# Staphylococcus hominis [31] = assay: Antimicrobial activity against methicillin-susceptible coagulase-negative Staphylococcus hominis after 24 hrs by broth microdilution method; procedure, shortened: as §1
# Mammaliicoccus sciuri [32] = assay: Bactericidal activity against methicillin-susceptible coagulase-negative Staphylococcus sciuri after 24 hrs by plate counting method; procedure, shortened: as §2
# Prevotella intermedia [33] = assay: Antimicrobial activity against Prevotella intermedia
# [34] = test system: Staphylococcus haemolyticus; assay: Bactericidal activity against methicillin-susceptible coagulase-negative Staphylococcus haemolyticus after 24 hrs by plate counting method; procedure, shortened: as §2
# [35] = Staphylococcus epidermidis, 24 h
# [36] = Staphylococcus haemolyticus, 24 h
smiles,measurement,setting,value
COc1cc(O)c(C(=O)[C@@H]2[C@H](CC=C(C)C)C(C)=CC[C@H]2c2ccccc2)c(O)c1 [PANDURATIN A],MBC50,Staphylococcus hominis [1],2 µg/mL
same,MBC,"Staphylococcus hominis [1]; Staphylococcus hominis, 24 h",1 µg/mL
same,MIC50,[2],0.25 µg/mL
same,MIC90,[2],1 µg/mL
same,MBC,Staphylococcus aureus [3],2 µg/mL
same,MBC,Porphyromonas gingivalis [4],8 µg/mL
same,MIC50,Mammaliicoccus sciuri [5],0.25 µg/mL
same,MIC90,Mammaliicoccus sciuri [5],1 µg/mL
same,MBC50,Staphylococcus aureus [6],2 µg/mL
same,MBC90,Staphylococcus aureus [6],4 µg/mL
same,MBC,"Staphylococcus aureus [6]; Staphylococcus aureus, 24 h",1 µg/mL
same,MBC50,Staphylococcus simulans [7],1 µg/mL
same,MBC90,Staphylococcus simulans [7],4 µg/mL
same,MBC,"Staphylococcus simulans [7]; Staphylococcus simulans, 24 h",0.125 µg/mL
same,MBC50,[8],1 µg/mL
same,MBC90,[8],4 µg/mL
same,MBC,[8]; [35],0.125 µg/mL
same,MIC50,[9],0.5 µg/mL
same,MIC90,[9],1 µg/mL
same,MIC,Hoylesella loescheii [10],4 µg/mL
same,MIC,Staphylococcus aureus [11],0.5 µg/mL
same,MIC50,Staphylococcus aureus [11],0.5 µg/mL
same,MIC90,Staphylococcus aureus [11],1 µg/mL
same,MIC50,[12],0.5 µg/mL
same,MIC90,[12],1 µg/mL
same,MIC,Streptococcus mutans [13],4 µg/mL
same,MBC,Streptococcus mutans [14],8 µg/mL
same,MIC50,[15],0.25 µg/mL
same,MIC90,[15],1 µg/mL
same,MIC,Cutibacterium acnes [16],2 µg/mL
same,MBC50,Staphylococcus simulans [17],2 µg/mL
same,MBC,"Staphylococcus simulans [17]; Staphylococcus simulans, 24 h",1 µg/mL
same,MIC,Porphyromonas gingivalis [18],4 µg/mL
same,MIC,Staphylococcus aureus [19],0.5 µg/mL
same,MIC50,Staphylococcus aureus [19],0.5 µg/mL
same,MIC90,Staphylococcus aureus [19],1 µg/mL
same,MBC50,[20],2 µg/mL
same,MBC,[20]; [35],1 µg/mL
same,MIC50,Mammaliicoccus sciuri [21],0.5 µg/mL
same,MIC90,Mammaliicoccus sciuri [21],1 µg/mL
same,MIC50,Staphylococcus simulans [22],0.25 µg/mL
same,MIC90,Staphylococcus simulans [22],1 µg/mL
same,MBC50,[23],2 µg/mL
same,MBC,[23]; [36],1 µg/mL
same,MIC50,Staphylococcus simulans [24],0.5 µg/mL
same,MIC90,Staphylococcus simulans [24],1 µg/mL
same,MBC,Cutibacterium acnes [25],4 µg/mL
same,MBC50,Staphylococcus hominis [26],1 µg/mL
same,MBC90,Staphylococcus hominis [26],4 µg/mL
same,MBC,"Staphylococcus hominis [26]; Staphylococcus hominis, 24 h",0.125 µg/mL
same,MBC,Hoylesella loescheii [27],8 µg/mL
same,MBC50,Mammaliicoccus sciuri [28],2 µg/mL
same,MBC,"Mammaliicoccus sciuri [28]; Mammaliicoccus sciuri, 24 h",1 µg/mL
same,MBC,Prevotella intermedia [29],4 µg/mL
same,MIC50,Staphylococcus hominis [30],0.25 µg/mL
same,MIC90,Staphylococcus hominis [30],1 µg/mL
same,MIC50,Staphylococcus hominis [31],0.5 µg/mL
same,MIC90,Staphylococcus hominis [31],1 µg/mL
same,MBC50,Mammaliicoccus sciuri [32],1 µg/mL
same,MBC90,Mammaliicoccus sciuri [32],4 µg/mL
same,MBC,"Mammaliicoccus sciuri [32]; Mammaliicoccus sciuri, 24 h",0.125 µg/mL
same,MIC,Prevotella intermedia [33],2 µg/mL
same,MBC50,[34],1 µg/mL
same,MBC90,[34],4 µg/mL
same,MBC,[34]; [36],0.125 µg/mL
